This note sets out measurements from ChEMBL document CHEMBL4190313, “In vitro targeting of colon cancer cells using spiropyrazoline oxindoles” (Eur J Med Chem, 2017).

Active and inactive are the calls of the source. The calls are words filed in the database; no cut-off is given here.

In general, IC50 refers to the concentration that inhibits the measured activity by half. High values mean weaker potency, low ones greater potency.

Series [1] deals with HCT-116. Put plainly: Antiproliferative activity against human HCT116 p53+/+ cells after 72 hrs by MTS assay. The series is classed as functional, cell-based. To be noted: HCT-116, 72 h. The essentials: (§1)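 Cells allowed to adhere 24 h (1x10⁴/well), then exposed to 0.5-50 μM compound from DMSO stocks (final DMSO ≤0.8% v/v) for 72 h. Viability by MTS bio-reduction to formazan, absorbance 490 nm. IC50 from log(inhibitor) vs response (variable slope) fit, at least three independent experiments; table values mean ± SD of three experiments in duplicate.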
(Tetrazolium dyes change colour on reduction, which living cells bring about.)

For series [2], the system named is HCT-116. Put plainly: Induction of apoptosis in human HCT116 p53+/+ cells assessed as early apoptotic cells at IC50 after 72 hrs by Annexin V-FITC/7-AAD staining-based flow cytometric analysis relative to control. The series is classed as functional. The essentials: (§2)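 HCT-116 p53+/+ cells (5x10⁴/well) exposed at IC50 or 2xIC50, or DMSO, for 72 h. Medium and Accutase-detached cells pooled, resuspended in PBS/2% FBS, stained with Annexin V/7-AAD reagent 20 min at room temperature in the dark. Flow cytometry, at least 5000 events per sample; mean ± SD of three independent experiments.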
A general note: Flow cytometry measures light scatter and fluorescence of single cells or particles in a stream.

For series [3], the target named is T1, Tumour suppressor p53/oncoprotein Mdm2 (Homo sapiens) (UniProt P04637+Q00987). Put plainly: Inhibition of MDM2/p53 interaction in human HCT116 cells assessed as downregulation of MDM2 protein expression at IC50 after 72 hrs by Western blot analysis. The series is classed as cell-based. (In western blotting, separated proteins are transferred to a membrane and probed.)

In series [4] the test system is HCT-116. Description: Cell cycle arrest in human HCT116 p53+/+ cells assessed as accumulation at S phase at IC50 after 24 hrs by propidium iodide staining-based flow cytometric analysis (reference value: 37.44%). The series is classed as functional.
Series [5] deals with HCT-116. Description: Antiproliferative activity against human HCT116 p53-/- cells after 72 hrs by MTS assay. The series is classed as functional, cell-based. The following applies: HCT-116, 72 h. In short, it runs like this: as §1
Series [6] relates to HCT-116. Description: Cell cycle arrest in human HCT116 p53+/+ cells assessed as accumulation at G0/G1 phase at IC50 after 48 hrs by propidium iodide staining-based flow cytometric analysis (reference value: 50.48%). The series is classed as functional.
Series [7] relates to HCT-116. Put plainly: Cell cycle arrest in human HCT116 p53+/+ cells assessed as accumulation at G2/M phase at IC50 after 24 hrs by propidium iodide staining-based flow cytometric analysis (reference value: 29.07%). The series is classed as functional.
Series [8] concerns the target T1, Tumour suppressor p53/oncoprotein Mdm2 (Homo sapiens). Description: Inhibition of MDM2/p53 interaction in human HCT116 cells assessed as upregulation of p53 protein expression at IC50 after 72 hrs by Western blot analysis. The series is classed as cell-based.
Series [9] has as its system HCT-116. Put plainly: Cytotoxicity against human HCT116 p53+/+ cells at IC50 after 72 hrs by LDH release assay. The series is classed as functional, cell-based. The essentials: (§3)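 HCT-116 p53+/+ cells treated at IC50 or 2xIC50, or DMSO, for 72 h. Supernatant mixed with LDH assay substrate 10-30 min at room temperature in the dark; absorbance 490 nm, 620 nm reference. LDH release normalized to DMSO control; mean ± SEM of three independent experiments.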

Series [10] has as its system HCT-116. Description: Synergistic cytotoxicity against human HCT116 p53+/+ cells at IC10 to IC20 after 72 hrs in presence of 5-FU by MTS assay. The series is classed as functional, cell-based.
Series [11] concerns HCT-116. Description: Cytotoxicity against human HCT116 p53+/+ cells at 2 times IC50 after 72 hrs by LDH release assay relative to control. The series is classed as functional. In short, it runs like this: as §3
For series [12], the system named is HCT-116. Description: Cell cycle arrest in human HCT116 p53+/+ cells assessed as accumulation at G2/M phase at IC50 after 48 hrs by propidium iodide staining-based flow cytometric analysis (reference value: 26.85%). The series is classed as functional.
Series [13] relates to CCD-18Co. Put plainly: Cytotoxicity against human CCD-18Co cells at IC50 after 72 hrs by MTS assay. The series is classed as cell-based.
For series [14], the system named is HCT-116. Put plainly: Cell cycle arrest in human HCT116 p53+/+ cells assessed as accumulation at G0/G1 phase at IC50 after 24 hrs by propidium iodide staining-based flow cytometric analysis (reference value: 33.49%). The series is classed as functional.
Series [15] concerns the target E3 ubiquitin-protein ligase Mdm2 (Homo sapiens) (UniProt Q00987). Description: Inhibition of FAM-tagged p53-based fluorescent probe binding to human His-tagged MDM2 (1 to 118 residues) up to 400 uM after 30 mins by fluorescence polarization assay. The essentials: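 Recombinant human His-tagged MDM2 (residues 1-118), final 10 nM, preincubated with 5-FAM-labelled p53-based peptidomimetic probe, final 1 nM (Kd 1.4 ± 0.3 nM). Buffer: 100 mM potassium phosphate pH 7.5, 100 μg/ml bovine γ-globulin, 0.02% sodium azide, 0.01% Triton X-100, final 4% DMSO. Incubated 30 min at room temperature with shaking; polarization read at ex 485/em 530 nm. Inhibition calculated against protein+probe and free-probe controls.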

Series [16] has as its system HCT-116. Description: Synergistic cytotoxicity against human HCT116 p53+/+ cells at IC50 after 72 hrs in presence of 5-FU by MTS assay. The series is classed as functional, cell-based.
The test system of series [17] is CCD-18Co. Put plainly: Cytotoxicity against human CCD-18Co cells at IC80 after 72 hrs by MTS assay relative to control. The series is classed as cell-based.
The target in series [18] is T1, Tumour suppressor p53/oncoprotein Mdm2 (Homo sapiens). Put plainly: Inhibition of MDM2-V2/V1-p53 (unknown origin) interaction expressed in human HCT116 p53-/- cells at 20 uM after 20 hrs by biomolecular fluorescence complementation-based flow cytometric analysis. The series is classed as cell-based. The essentials: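 HCT-116 p53-/- cells cotransfected with 1 µg each of V1-p53 and MDM2-V2 Venus BiFC plasmids by lipofection. Medium replaced 4-6 h later and compound added at 5, 10 or 20 μM, or DMSO, for a further 20 h. Cells detached with accutase; Venus fluorescence by flow cytometry, normalized to DMSO (100%). Mean ± SD of three independent experiments.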

Series [19] concerns HCT-116. Put plainly: Cell cycle arrest in human HCT116 p53+/+ cells assessed as accumulation at S phase at IC50 after 48 hrs by propidium iodide staining-based flow cytometric analysis (reference value: 22.67%). The series is classed as functional.
Series [20] has as its system HCT-116. Description: Induction of apoptosis in human HCT116 p53+/+ cells assessed as increase in early apoptotic cells at 2 times IC50 after 72 hrs by Annexin V-FITC/7-AAD staining-based flow cytometric analysis. The series is classed as functional, cell-based. In short, it runs like this: as §2

T1 sequence (P04637 whole entry, looked up): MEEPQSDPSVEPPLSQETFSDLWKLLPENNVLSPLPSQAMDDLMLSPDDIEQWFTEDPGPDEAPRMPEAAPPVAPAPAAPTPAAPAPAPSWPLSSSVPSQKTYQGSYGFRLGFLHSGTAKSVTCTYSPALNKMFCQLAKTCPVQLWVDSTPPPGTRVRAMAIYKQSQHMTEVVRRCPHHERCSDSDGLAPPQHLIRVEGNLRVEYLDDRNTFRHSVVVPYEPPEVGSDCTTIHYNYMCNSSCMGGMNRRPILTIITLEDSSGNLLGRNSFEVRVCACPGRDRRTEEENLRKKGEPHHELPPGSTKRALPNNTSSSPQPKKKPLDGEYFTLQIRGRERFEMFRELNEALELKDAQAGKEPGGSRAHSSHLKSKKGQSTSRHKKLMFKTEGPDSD
T1 sequence (Q00987 whole entry, looked up): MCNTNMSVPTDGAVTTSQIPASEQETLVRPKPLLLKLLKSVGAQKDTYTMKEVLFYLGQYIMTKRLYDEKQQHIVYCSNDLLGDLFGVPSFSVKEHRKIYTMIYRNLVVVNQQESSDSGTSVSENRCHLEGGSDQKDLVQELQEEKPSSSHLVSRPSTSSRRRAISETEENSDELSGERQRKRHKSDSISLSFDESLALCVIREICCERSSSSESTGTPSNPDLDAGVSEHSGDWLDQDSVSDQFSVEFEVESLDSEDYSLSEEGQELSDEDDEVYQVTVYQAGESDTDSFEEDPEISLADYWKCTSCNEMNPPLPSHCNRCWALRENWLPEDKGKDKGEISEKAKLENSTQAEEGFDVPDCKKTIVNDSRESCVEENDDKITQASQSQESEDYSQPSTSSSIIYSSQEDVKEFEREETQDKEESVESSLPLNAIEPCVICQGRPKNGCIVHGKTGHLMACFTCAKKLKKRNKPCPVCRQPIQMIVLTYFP
E3 ubiquitin-protein ligase Mdm2 (Homo sapiens), sequence (Q00987 whole entry, looked up, the tested form may be a part): as the sequence (Q00987 whole entry, looked up) above

Turning to `O=C1Nc2cc(Br)ccc2[C@]12[C@@H](c1ccccc1)C(c1ccccc1)=NN2c1ccccc1`, the IC50 in series [1] is 15.9 µM.
Still for that read-out and setting: under `COc1ccc(C2=NN(c3ccccc3)[C@]3(C(=O)Nc4c(Cl)cccc43)[C@H]2c2ccccc2)cc1` stands 15.6 µM; under `O=C1Nc2c(Cl)cccc2[C@]12[C@@H](c1ccccc1)C(c1ccccc1)=NN2c1ccccc1Cl`, > 20 µM.
Still for that read-out and setting: as for `CC(C)(C)C1=NN(c2ccccc2)[C@]2(C(=O)Nc3ccc(Br)cc32)[C@H]1c1ccccc1`, the figure is > 20 µM; as for `O=C1Nc2cc(Br)ccc2[C@@]12ON=C(c1ccccc1)[C@@H]2c1ccccc1`, 35 µM.
Consider `CC(C)(C)C1=NN(c2ccccc2)[C@]2(C(=O)Nc3cc(Br)ccc32)[C@H]1c1ccccc1`, for which, in series [1], the IC50 was > 20 µM.
Still for that read-out and setting: as for `CC(C)(C)C1=NN(c2ccccc2)[C@]2(C(=O)Nc3c(Cl)cccc32)[C@H]1c1ccccc1`, the figure is 13.3 µM.
`O=C1Nc2cc(Cl)ccc2[C@@]12ON=C(c1ccccc1)[C@@H]2c1ccccc1` gave an IC50 in [1] of 39.8 µM.
In [1], `O=C1Nc2c(Cl)cccc2[C@]12[C@@H](c1ccccc1)C(c1ccccc1)=NN2c1ccccc1` showed an IC50 of 16.6 µM.
Still for that read-out and setting: under `O=C1Nc2ccc(Cl)cc2[C@]12[C@@H](c1ccccc1)C(c1ccccc1)=NN2c1ccccc1` stands 11 µM.
On the same count and under the same terms, under `CC(C)(C)C1=NN(c2ccccc2Cl)[C@]2(C(=O)Nc3ccccc32)[C@H]1c1ccccc1` stands > 20 µM.
`CC(C)(C)C1=NN(c2ccccc2Cl)[C@]2(C(=O)Nc3ccc(Cl)cc32)[C@H]1c1ccccc1`: in [1], the half-maximal inhibitory concentration (IC50) was > 20 µM.
`O=C1Nc2cc(Cl)c(F)cc2[C@]12[C@@H](c1ccccc1)C(c1ccccc1)=NN2c1ccccc1` registered an IC50 in [1] of 12.4 µM.
Molecule `COc1ccc(C2=NN(c3ccccc3)[C@]3(C(=O)Nc4cc(Br)ccc43)[C@H]2c2ccccc2)cc1` registered a 50% inhibitory concentration (IC50) in series [1] of 12.8 µM.
`CC(C)(C)C1=NN(c2ccccc2Cl)[C@]2(C(=O)Nc3c(Cl)cccc32)[C@H]1c1ccccc1` gave an IC50 in [1] of 17.3 µM.
On the same count and under the same terms, as for `CC(C)(C)C1=NN(c2ccccc2)[C@]2(C(=O)Nc3ccccc32)[C@H]1c1ccccc1`, the figure is > 20 µM; as for `COc1ccc(C2=NN(c3ccccc3)[C@]3(C(=O)Nc4ccc(Cl)cc43)[C@H]2c2ccccc2)cc1`, 10.6 µM; as for `CC(C)(C)C1=NN(c2ccccc2)[C@]2(C(=O)Nc3cc(Cl)ccc32)[C@H]1c1ccccc1`, > 20 µM.
Still for that read-out and setting: as for `O=C1Nc2cc(Cl)ccc2[C@]12[C@@H](c1ccccc1)C(c1ccccc1)=NN2c1ccccc1`, the figure is 16.7 µM.
For `O=C1Nc2ccc(Br)cc2[C@]12[C@@H](c1ccccc1)C(c1ccccc1)=NN2c1ccccc1`, the Activity in [2] was 10%; in [4], 38.59%; in series [6], 62%; in series [7] it was 19.55%; in [12] it was 15.17%; in series [13], “Non-Toxic”. Also, the Activity in [14] is 41.85%; in [17], 20%; in [19], 15.38%. The inhibition entry in [3], in [8] and in series [18] was “Active” in each case. Also, the IC50 in series [5] turned out to be 14.2 µM; in [1], 13.1 µM. Also, the result in series [9] and in series [16] was inactive. Also, in series [10], the outcome was Active. In addition, the “fold change (FC)” value in [11] worked out at 1.5. Moreover, the inhibition result in [15] is “inactive”.
For `CC(C)(C)C1=NN(c2ccccc2)[C@]2(C(=O)Nc3ccc(Cl)cc32)[C@H]1c1ccccc1`, half-maximal inhibition in [1] (IC50) was put at 17 µM.
Still for that read-out and setting: as for `COc1ccc(C2=NN(c3ccccc3)[C@]3(C(=O)Nc4ccccc43)[C@H]2c2ccccc2)cc1`, the figure is 11.7 µM.
The same measure, in the same setting: as for `COc1ccc(C2=NO[C@]3(C(=O)Nc4cc(Br)ccc43)[C@H]2c2ccccc2)cc1`, the figure is 33.4 µM.
On to `COc1ccc(C2=NN(c3ccccc3)[C@]3(C(=O)Nc4cc(Cl)ccc43)[C@H]2c2cccc(Cl)c2)cc1`, for which the Activity in [2] is 10%; in [4], 38.45%; in [6], 54.78%; in [7], 11.33%; in series [12], 24.87%; in series [13], “Non-Toxic”. The figures for the Activity in [14], in series [17] and in series [19] were 50.22%, 20% and 20.35%, respectively. The inhibition result in series [3], in series [8] and in [18] was “Active” in each case. The values for the 50% inhibitory concentration (IC50) in series [5] and in series [1] were 11.6 µM and 10.9 µM, respectively. Moreover, the outcome in [20] was Active. The result in series [9] was inactive. The “fold change (FC)” value in [11] amounted to 1.5.
In series [1], `CC(C)(C)C1=NN(c2ccccc2)[C@]2(C(=O)Nc3cc(Cl)ccc32)[C@H]1c1cccc(Cl)c1` came in with a half-inhibitory concentration (IC50) of 18.4 µM.
Still for that read-out and setting: under `O=C1Nc2ccccc2[C@]12[C@@H](c1ccccc1)C(c1ccccc1)=NN2c1ccccc1` stands > 20 µM.
